Test results from ChEMBL document CHEMBL3228007, “Ergot alkaloids. Synthesis of nitrosourea derivatives of ergolines as potential anticancer agents” (J Med Chem, 1979).

How the values were obtained:
Rattus norvegicus = species: Rattus norvegicus; experiment: Inhibition of prolactin release in rat at 10 ug relative to control; format: functional
Mus musculus [1] = experiment: Toxicity in mouse allografted with mouse L1210 cells assessed as change in body weight at 6.25 mg/kg relative to control; format: organism-based; design: dose 6.25 mg/kg; conditions: in vivo
How it was run: (§1)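 Mice bearing L1210 leukemia, six per dose group, given compound as a suspension across a range of mg/kg doses. Antitumor read-out is T/C, with cures per group recorded. Toxicity is judged by body weight loss, with loss over 4 g flagged.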

L1210 [2] = experiment: Antitumor activity against mouse L1210 cells allografted in mouse assessed as tumor growth inhibition at 6.25 mg/kg relative to control; format: functional
How it was run: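 L1210 leukemia in mice, six per group; compound given as a suspension across a range of dose levels; activity expressed as T/C, with cures and weight loss recorded.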

L1210 [3] = experiment: Antitumor activity against mouse L1210 cells allografted in mouse assessed as tumor growth inhibition at 12.5 mg/kg relative to control; format: functional; how it was run: as §1
Mus musculus [4] = experiment: Toxicity in mouse allografted with mouse L1210 cells assessed as survival at 6.25 mg/kg; format: organism-based; design: dose 6.25 mg/kg; conditions: in vivo; how it was run: as §1
Mus musculus [5] = experiment: Toxicity in mouse allografted with mouse L1210 cells assessed as change in body weight at 25 mg/kg relative to control; format: organism-based; design: dose 25 mg/kg; conditions: in vivo; how it was run: as §1
Mus musculus [6] = experiment: Toxicity in mouse allografted with mouse L1210 cells assessed as survival at 50 mg/kg; format: organism-based; design: dose 50 mg/kg; conditions: in vivo; how it was run: as §1
Mus musculus [7] = experiment: Toxicity in mouse allografted with mouse L1210 cells assessed as change in body weight at 100 mg/kg relative to control; format: organism-based; design: dose 100 mg/kg; conditions: in vivo; how it was run: as §1
Mus musculus [8] = experiment: Toxicity in mouse allografted with mouse L1210 cells assessed as survival at 12.5 mg/kg; format: organism-based; design: dose 12.5 mg/kg; conditions: in vivo; how it was run: as §1
L1210 [9] = experiment: Antitumor activity against mouse L1210 cells allografted in mouse assessed as tumor growth inhibition at 25 mg/kg relative to control; format: functional; how it was run: as §1
Mus musculus [10] = experiment: Toxicity in mouse allografted with mouse L1210 cells assessed as survival at 25 mg/kg; format: organism-based; design: dose 25 mg/kg; conditions: in vivo; how it was run: as §1
Mus musculus [11] = experiment: Toxicity in mouse allografted with mouse L1210 cells assessed as change in body weight at 50 mg/kg relative to control; format: organism-based; design: dose 50 mg/kg; conditions: in vivo; how it was run: as §1
L1210 [12] = experiment: Antitumor activity against mouse L1210 cells allografted in mouse assessed as tumor growth inhibition at 50 mg/kg relative to control; format: functional; how it was run: as §1
Mus musculus [13] = experiment: Toxicity in mouse allografted with mouse L1210 cells assessed as change in body weight at 12.5 mg/kg relative to control; format: organism-based; design: dose 12.5 mg/kg; conditions: in vivo; how it was run: as §1
Mus musculus [14] = experiment: Toxicity in mouse allografted with mouse P388 cells assessed as change in body weight at 100 mg/kg relative to control; format: organism-based; design: dose 100 mg/kg; conditions: in vivo
Mus musculus [15] = experiment: Toxicity in mouse allografted with mouse L1210 cells assessed as survival at 100 mg/kg; format: organism-based; design: dose 100 mg/kg; conditions: in vivo; how it was run: as §1
P388 [16] = experiment: Antitumor activity against mouse P388 cells allografted in mouse assessed as tumor growth inhibition at 50 mg/kg relative to control; format: functional
Mus musculus [17] = experiment: Toxicity in mouse allografted with mouse L1210 cells assessed as survival at 200 mg/kg; format: organism-based; design: dose 200 mg/kg; conditions: in vivo; how it was run: as §1
Mus musculus [18] = experiment: Toxicity in mouse allografted with mouse P388 cells assessed as change in body weight at 50 mg/kg relative to control; format: organism-based; design: dose 50 mg/kg; conditions: in vivo
Mus musculus [19] = experiment: Toxicity in mouse allografted with mouse P388 cells assessed as survival at 100 mg/kg; format: organism-based; design: dose 100 mg/kg; conditions: in vivo
P388 [20] = experiment: Antitumor activity against mouse P388 cells allografted in mouse assessed as tumor growth inhibition at 25 mg/kg relative to control; format: functional
Mus musculus [21] = experiment: Toxicity in mouse allografted with mouse L1210 cells assessed as survival at 400 mg/kg; format: organism-based; design: dose 400 mg/kg; conditions: in vivo; how it was run: as §1
Mus musculus [22] = experiment: Toxicity in mouse allografted with mouse L1210 cells assessed as change in body weight at 400 mg/kg relative to control; format: organism-based; design: dose 400 mg/kg; conditions: in vivo; how it was run: as §1
P388 [23] = experiment: Antitumor activity against mouse P388 cells allografted in mouse assessed as tumor growth inhibition at 100 mg/kg relative to control; format: functional
L1210 [24] = experiment: Antitumor activity against mouse L1210 cells allografted in mouse assessed as tumor growth inhibition at 400 mg/kg relative to control; format: functional; how it was run: as §1
Mus musculus [25] = experiment: Toxicity in mouse allografted with mouse P388 cells assessed as change in body weight at 25 mg/kg relative to control; format: organism-based; design: dose 25 mg/kg; conditions: in vivo
L1210 [26] = experiment: Antitumor activity against mouse L1210 cells allografted in mouse assessed as tumor growth inhibition at 100 mg/kg relative to control; format: functional; how it was run: as §1
Mus musculus [27] = experiment: Toxicity in mouse allografted with mouse P388 cells assessed as survival at 25 mg/kg; format: organism-based; design: dose 25 mg/kg; conditions: in vivo
Mus musculus [28] = experiment: Toxicity in mouse allografted with mouse P388 cells assessed as survival at 50 mg/kg; format: organism-based; design: dose 50 mg/kg; conditions: in vivo
Mus musculus [29] = experiment: Toxicity in mouse allografted with mouse L1210 cells assessed as change in body weight at 200 mg/kg relative to control; format: organism-based; design: dose 200 mg/kg; conditions: in vivo; how it was run: as §1
L1210 [30] = experiment: Antitumor activity against mouse L1210 cells allografted in mouse assessed as tumor growth inhibition at 200 mg/kg relative to control; format: functional; how it was run: as §1

Row | Compound | inhibition (INH) (Rattus norvegicus) [%] | T/C (L1210 [3]) [%] | Activity (Mus musculus [5]) [g] | Activity (Mus musculus [6]) | Activity (Mus musculus [7]) [g] | T/C (L1210 [9]) [%] | Activity (Mus musculus [10]) | Activity (Mus musculus [11]) [g] | T/C (L1210 [12]) [%] | Activity (Mus musculus [13]) [g] | also measured
1 | CC(C)[C@H]1C(=O)N2CCC[C@H]2[C@]2(O)O[C@](NC(=O)[C@@H]3C=C4c5cccc6[nH]cc(c56)C[C@H]4N(C)C3)(C(C)C)C(=O)N12 [ERGOCORNINE] | 88 |  |  |  |  |  |  |  |  |  | 
2 | CN1CC(CO)=C[C@@H]2c3cccc4c3c(cn4N=O)C[C@H]21 | 36 |  |  |  |  |  |  |  |  |  | 
3 | C[C@H]1CC[C@H](NC(=O)N(CCCl)N=O)CC1 |  | 256 | -3.4 | Non-toxic | -6.6 | 301 | Non-toxic | -4.8 | 327 | -0.2 | Activity (Mus musculus [1]): 0.4 g; T/C (L1210 [2]): 187%; Activity (Mus musculus [4]): Non-toxic; Activity (Mus musculus [8]): Not Active
4 | CN1C[C@H](N)C[C@@H]2c3cccc4[nH]cc(c34)C[C@H]21 | 57 |  |  |  |  |  |  |  |  |  | 
5 | CN1C[C@H](NC(=O)N(CCCl)N=O)C[C@@H]2c3cccc4c3c(cn4N=O)C[C@H]21 | 17 | 105 | -1.8 | Non-toxic | -3.4 | 117 | Non-toxic | -2.2 | 121 | -1.2 | Activity (Mus musculus [14]): -1.8 g; Activity (Mus musculus [15]): Non-toxic; T/C (P388 [16]): 166%; Activity (Mus musculus [17]): Non-toxic; Activity (Mus musculus [18]): 0 g; Activity (Mus musculus [19]): Non-toxic; T/C (P388 [20]): 137%; Activity (Mus musculus [21]): Non-toxic; Activity (Mus musculus [22]): -6.4 g; T/C (P388 [23]): 201%; T/C (L1210 [24]): 289%; Activity (Mus musculus [25]): -0.4 g; T/C (L1210 [26]): 144%; Activity (Mus musculus [27]): Non-toxic; Activity (Mus musculus [28]): Non-toxic; Activity (Mus musculus [29]): -5.2 g; T/C (L1210 [30]): 164%
6 | CN1C[C@H](NC(=O)N(CCCl)N=O)C[C@@H]2c3cccc4[nH]cc(c34)C[C@H]21 | 28 | 119 | -1.4 | Non-toxic | -4 | 137 | Non-toxic | -2.8 | 154 | -1.2 | Activity (Mus musculus [15]): Non-toxic; Activity (Mus musculus [17]): Non-toxic; Activity (Mus musculus [21]): Non-toxic; Activity (Mus musculus [22]): -7.6 g; T/C (L1210 [26]): 248%; Activity (Mus musculus [29]): -6 g; T/C (L1210 [30]): 390%
7 | CN1CC(COC(=O)NCCCl)=C[C@@H]2c3cccc4[nH]cc(c34)C[C@H]21 | 87 |  |  |  |  |  |  |  |  |  | 
8 | CN1C[C@H](CC#N)C[C@@H]2c3cccc4[nH]c(Cl)c(c34)C[C@H]21 [LERGOTRILE] | 71 |  |  |  |  |  |  |  |  |  | 
9 | CN1CC(CO)=C[C@@H]2c3cccc4[nH]cc(c34)C[C@H]21 | 71 |  |  |  |  |  |  |  |  |  | 
